Measured values of several laboratories.
Compare with care: the assays were run in different laboratories.
Target: Calcium/calmodulin-dependent protein kinase type II subunit beta (CAMK2B, Homo sapiens, UniProt Q13554)

The inhibition of `Cc1ncc([N+](=O)[O-])n1C(=NO)c1ccccc1C(F)(F)F` is reported as 13.6% (enzyme activity; inhibitor; 10 µM).
With `CCN(CC)CCNC(=O)c1c(C)[nH]c(/C=C2\C(=O)Nc3ccc(F)cc32)c1C` the inhibition was 91% (enzyme activity; inhibitor; 10 µM).
`CC(C)(C)c1nc(-c2cccc(NS(=O)(=O)c3c(F)cccc3F)c2F)c(-c2ccnc(N)n2)s1` has a remaining activity of 78% (enzyme activity; inhibitor; radiometric; 1 µM).
The remaining binding of `O=C(NCc1ncc(C(F)(F)F)cc1Cl)c1ccc2c(c1)C1(CCS(=O)(=O)CC1)[C@@H](C1CC1)N2S(=O)(=O)c1ccc(F)cc1` is reported as 92% (cell-free assay; competition with immobilised ligand; 1 µM).
With `CNC(=O)c1cc(Oc2ccc(NC(=O)Nc3ccc(Cl)c(C(F)(F)F)c3)cc2)ccn1` the inhibition was 50% (enzyme activity; inhibitor; 10 µM).
`CCN(CC)CCNC(=O)c1c(C)[nH]c(/C=C2\C(=O)Nc3ccc(Cl)cc32)c1C` has a remaining activity of 27.3% (enzyme activity; inhibitor; 0.5 µM).
The remaining activity of `CCCOc1ccc(OC)c(F)c1C(=O)c1ccc(C(=O)N[C@@H]2CNC[C@H]2NC(=O)c2ccc3[nH]ncc3c2)cc1` is reported as 53% (enzyme activity; inhibitor; 10 µM).
`Cc1ccc(Nc2nccc(N(C)c3ccc4c(C)n(C)nc4c3)n2)cc1S(N)(=O)=O` gave an inhibition of 15% (enzyme activity; inhibitor; 0.3 µM).
With `CCCS(=O)(=O)Nc1ccc(F)c(C(=O)c2c[nH]c3ncc(-c4ccc(Cl)cc4)cc23)c1F` the inhibition was under 10% (enzyme activity; inhibitor; 1 µM).
The remaining signal of `COc1cc(Nc2c(C#N)cnc3cc(OCCCN4CCN(C)CC4)c(OC)cc23)c(Cl)cc1Cl` is reported as 86.2% (cell-free assay; 0.5 µM).
`COc1cccc2c(NCc3ccccc3)nc(-n3c(N)nc4ccccc43)nc12` gave an inhibition of -1.1% (target engagement in cells; inhibitor; chemoproteomics; 20 mM).
`Cc1ccc(C(=O)Nc2ccc(CN3CCN(C)CC3)c(C(F)(F)F)c2)cc1C#Cc1cnc2cccnn12` gave a remaining activity of 97% (enzyme activity; inhibitor; 23.5 nM).
The remaining binding of `CCC(=O)N[C@@H]1CC[C@H](C(=O)N(C)c2ccc(-c3nc4ccccc4o3)cc2)C1` is reported as 100% (cell-free assay; competition with immobilised ligand; 1 µM).
`COc1cc(Cl)c(C(=O)N[C@@H](CN[C@H]2CC[C@@H](N)CC2)Cc2ccc(C#N)cc2)cc1-c1ccc(CN[C@H](C)c2ccc(C)cc2)o1` gave a remaining activity of 94% (enzyme activity; inhibitor; 1 µM).
With `O=C(Nc1cnn(-c2csc(C(=O)NC3COC3)c2)c1)Nc1c(F)cccc1Cl` the remaining activity was 99.1% (enzyme activity; inhibitor; 5 µM).
`COc1cc(-c2cc(-c3ccc(N4CCNCC4)cc3)cnc2C)cc(OC)c1OC` has an inhibition of 1% (enzyme activity; inhibitor; 1 µM).
For `O=c1c2ccccc2[nH]c(=S)n1CCN1CCC(=C(c2ccc(F)cc2)c2ccc(F)cc2)CC1`, the remaining activity was 102% (enzyme activity; inhibitor; 0.5 µM).
For `O=C(NC[C@@H]1[C@H]2CN(C(=O)OCc3cc(C(F)(F)F)cc(C(F)(F)F)c3)C[C@@H]12)c1ccc2[nH]nnc2c1`, the remaining binding was 100% (cell-free assay; competition with immobilised ligand; 1 µM).
The remaining signal of `O=C1Nc2ccc(Cl)cc2C1=Cc1cc(Cl)c(O)c(Cl)c1` is reported as 92% (cell-free assay; 0.5 µM).
The remaining binding of `Cc1nc(Cc2cccc(C(F)(F)F)c2)sc1-c1ccc(C(N)=O)nc1` is reported as 100% (cell-free assay; competition with immobilised ligand; 1 µM).
`c1ccc(CNc2nc(N3CCOc4ccccc43)nc3c2CCCC3)cc1` gave an inhibition of 12.7% (target engagement in cells; inhibitor; chemoproteomics; 20 mM).
`N#CCCc1ccc2c(c1)-c1[nH]c3ccc([N+](=O)[O-])cc3c1CC(=O)N2` gave a remaining signal of 99.3% (cell-free assay; 0.5 µM).
The remaining binding of `C[C@@H]1CN(c2cc(-c3nn(C)c4ccc(OC5(C)CC5)cc34)ncn2)C[C@H](C)O1` is reported as 96% (cell-free assay; competition with immobilised ligand; 1 µM).
For `CC(C)(O)[C@H]1CC[C@H](Nc2ccc3ncc(-c4cccc(C(F)(F)F)c4)n3n2)CC1`, the remaining activity was 96.9% (enzyme activity; inhibitor; 1 µM).
The remaining binding of `COc1ccc2c(c1)O[C@H](c1ccc(OC)c(OC)c1)C[C@@H]2NC(=O)C1(c2ccc3c(c2)OC(F)(F)O3)CC1` is reported as 88% (cell-free assay; competition with immobilised ligand; 1 µM).
The inhibition of `COc1cc2ncnc(Nc3ccc(Oc4ccccc4)cc3C)c2cc1OC` is reported as 8% (enzyme activity; inhibitor; 1 µM).
`CCCCN(CCCC)C(=O)CN1C[C@H](c2cc(OC)c3c(c2)OCO3)[C@@H](C(=O)O)[C@@H]1CC(C)(C)CCC` has a remaining binding of 100% (cell-free assay; competition with immobilised ligand; 1 µM).
For `CS(=O)(=O)CCNCc1ccc(-c2ccc3ncnc(Nc4ccc(OCc5cccc(F)c5)c(Cl)c4)c3c2)o1`, the remaining signal was 93.8% (cell-free assay; 0.5 µM).
The remaining binding of `O=C(O)[C@H]1[C@H](Cn2nnc3ccccc3c2=O)CC[C@@H]1C(=O)c1ccc(OCCC2CCOCC2)cc1` is reported as 100% (cell-free assay; competition with immobilised ligand; 1 µM).
`CCN(CC)c1ccc(C2=NNC(=O)CC2C)cc1[N+](=O)[O-]` (stereo not drawn) has a remaining activity of 96% (enzyme activity; inhibitor; 10 µM).
